Published values pooled from the literature.
Target: Casein kinase II subunit alpha' (CSNK2A2, Homo sapiens, UniProt P19784)

Compound	assay	conditions	quantity	result
Cc1ccc(Nc2nccc(N(C)c3ccc4c(C)n(C)nc4c3)n2)cc1S(N)(=O)=O	enzyme activity, inhibitor	10 µM	inhibition	-14%
COc1cccc2c(NCc3ccccc3)nc(-n3c(N)nc4ccccc43)nc12	target engagement in cells, inhibitor, chemoproteomics	20 mM	inhibition	-11.7%
COc1cc2ncnc(Nc3ccc(Oc4ccccc4)cc3C)c2cc1OC	enzyme activity, inhibitor	1 µM	inhibition	7%
CCCCNc1ncc2c(-c3ccc(F)cc3)nn(C[C@H]3CC[C@H](N)CC3)c2n1	target engagement in cells, inhibitor, chemoproteomics	20 mM	inhibition	-43.5%
CCCOc1ccc(OC)c(F)c1C(=O)c1ccc(C(=O)N[C@@H]2CNC[C@H]2NC(=O)c2ccc3[nH]ncc3c2)cc1	enzyme activity, inhibitor	10 µM	remaining activity	93%
O=C(Nc1cnn(-c2csc(C(=O)NC3COC3)c2)c1)Nc1ccccc1Cl	enzyme activity, inhibitor	5 µM	remaining activity	97.3%
Nc1c(C(=O)NCc2ccc(C(=O)NCCCC3CCCCC3)cc2)cnn1-c1ccccc1	cell-free assay, competition with immobilised ligand	0.1 µM	remaining binding	100%
O=C1NC(=O)c2cc(Nc3ccc(F)cc3)c(Nc3ccc(F)cc3)cc21	cell-free assay, inhibitor	0.5 µM	remaining signal	104%
COc1cc(Cl)c(C(=O)N[C@@H](CN[C@H]2CC[C@@H](N)CC2)Cc2ccc(C#N)cc2)cc1-c1ccc(CN[C@H](C)c2ccc(C)cc2)o1	enzyme activity, inhibitor	1 µM	remaining activity	106%
CS(=O)(=O)c1cc(C2(NC(=O)c3cncc4c3cnn4-c3ccc(F)cc3)CC2)ccn1	cell-free assay, competition with immobilised ligand	1 µM	remaining binding	80%
CC(C)(O)[C@H]1CC[C@H](Nc2ccc3ncc(-c4cccc(C(F)(F)F)c4)n3n2)CC1	enzyme activity, inhibitor	1 µM	remaining activity	73.6%
CSc1cccnc1N1CCN(Cc2nc3ccccc3[nH]2)CC1	cell-free assay, competition with immobilised ligand	1 µM	remaining binding	100%
CNC(=O)c1cc(Oc2ccc(NC(=O)Nc3ccc(Cl)c(C(F)(F)F)c3)cc2)ccn1	enzyme activity, inhibitor	0.3 µM	inhibition	-33%
COc1cccc(CNC(=O)c2nc3scc(COCc4ccc(C(=O)O)cc4)c3c(=O)[nH]2)c1	cell-free assay, competition with immobilised ligand	1 µM	remaining binding	79.4%
CC(C)(C)c1nc2c(s1)c1nc(N)ncc1c1ccc(NS(=O)(=O)c3c(F)cccc3F)c(F)c12	enzyme activity, inhibitor, radiometric	1 µM	remaining activity	94%
O=C1Nc2ccc(Cl)cc2C1=Cc1cc(Cl)c(O)c(Cl)c1	cell-free assay	0.5 µM	remaining signal	33.3%
Nc1ncnc2occ(-c3ccc(NC(=O)Nc4cc(C(F)(F)F)ccc4F)cc3)c12	enzyme activity, inhibitor	20 µM	remaining activity	41%
Cn1cnc(Br)c1C1=CN(c2ncnc3[nH]cnc23)CCS1	enzyme activity, inhibitor, radiometric	50 nM	inhibition	19.7%
CC(=O)C1=C(C)N(c2cccc(C(F)(F)F)c2)C(=O)N[C@@H]1c1ccc(C#N)nc1	cell-free assay, competition with immobilised ligand	1 µM	remaining binding	75.7%
CCN(CC)CCNC(=O)c1c(C)[nH]c(/C=C2\C(=O)Nc3ccc(F)cc32)c1C	enzyme activity, inhibitor	10 µM	inhibition	49%
CN(C)C(=O)Cn1cc(-c2nc([C@@](C)(c3ccc(-c4cnc(N)nc4)cc3)C3CC3)no2)cn1	cell-free assay, competition with immobilised ligand	1 µM	remaining binding	90%
CC(C)c1ccc(NC(=O)c2cccs2)c(-c2nc3ccccc3[nH]c2=O)c1	enzyme activity, inhibitor	1 µM	activity vs control	121%
O=C(Nc1cccnn1)N1CCC(=Cc2cccc(Oc3ccc(C(F)(F)F)cn3)c2)CC1	cell-free assay, competition with immobilised ligand	1 µM	remaining binding	100%
CCCS(=O)(=O)Nc1ccc(F)c(C(=O)c2c[nH]c3ncc(-c4ccc(Cl)cc4)cc23)c1F	enzyme activity, inhibitor	1 µM	inhibition	< 10%
